High-throughput results deposited in PubChem by several laboratories.
UPR CHOP act: activators of apoptotic arm of unfolded protein response (CHOP); CHO-CHOP luciferase reporter, UPR activation, luminescence; percent of tunicamycin response over DMSO baseline; activation, % at 10 µM; 330,000 compounds, 0.34% hits; AID 449763;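 active = at 10 µM dose, activation of 40% or more, normalized to positive control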
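System: CHO-CHOP luciferase reporter cell line; amount: 500 cells/well; buffer or medium: F12 medium containing 10% fetal bovine serum; incubation: 6 h compound exposure at 37 °C after overnight seeding; measured by: luciferase luminescence after 10 min with Steady-Glo reagent; evaluation: % reporter activation, DMSO baseline versus tunicamycin full activation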
hiPSC survival: hiPSC single-cell survival enhancement; ATPlite luminescence; 100% = ROCK inhibitor wells, 0% = DMSO; survival enhancement, % at 20 µM; 360,000 compounds, 0.044% hits; AID 602274; in the data active = survival enhancement above about 18%;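 note: cells exposed to compounds for 16 hours before the ATP read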
XBP1 UPR activ: adaptive UPR (XBP1) activation. activation, % at 20 µM. CHO-XBP1 luciferase reporter, IRE1-XBP1 UPR activation, luminescence; percent of tunicamycin response, DMSO as zero. 330,000 compounds, 0.33% hits;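 active = versus positive control, 20 µM dose yields 30% or more activation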
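Material: CHO-XBP1 cells stably carrying IRE1-XBP1-driven luciferase reporter / Amount: 1000 cells per well / Compound: 20 µM, 1% DMSO / Times: 6 h treatment, 37 °C / Detection: luciferase luminescence / Measure: % activation of reporter signal versus tunicamycin and DMSO controls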
CHOP inh: blocks CHOP induction under ER stress | CHO-K1 CHOP-promoter luciferase, tunicamycin-induced, 15-18 h | inhibition, % at 10 µM | 220,000 compounds, 3.8% hits | AID 2732;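 active = compounds that reduced the stress-induced luciferase reporter signal by more than about 70% of percent inhibition, limit read from the data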
H9c2 protect: myocardial damage modulation in H9c2 cells | H9c2 cardiomyocytes, H2O2 injury protection, ATPLite, 2 h | protection from H2O2 cell death, % at 20 µM | 360,000 compounds, 0.63% hits | AID 588492;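 active = compounds giving at least 50% protection of heart cells from peroxide-induced death in the single-dose screen, raw or plate-pattern-corrected value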
Large screens that a line does not name were inactive. Shown is part of a subset that was picked to be rich in hits.

CC(CCc1ccccc1)NC(=O)c1ccc(NC(=O)c2cccc(Br)c2)cc1 (stereo not given)	none
O=C(NC(Cc1c[nH]c2ccccc12)C(=O)O)OCC1c2ccccc2-c2ccccc21 (stereo not given)	none (no result: UPR CHOP act, XBP1 UPR activ, CHOP inh)
Fc1cccc(C2CC(c3cccc(Br)c3)Nc3nnnn32)c1 (stereo not given)	CHOP inh 83
CCOc1cc(/C=C2\CN(C)C/C(=C\c3ccc(O)c(OCC)c3)C2=O)ccc1O	UPR CHOP act 43.8 (no result: CHOP inh)
CCN(CC)c1nc(Nc2ccc([N+](=O)[O-])cc2)nc(N(CC)CC)n1	none (no result: CHOP inh)
Cc1ccc(S(=O)(=O)N2C[C@@H](C)[C@]3(C2)[C@H](O)[C@H](OC(=O)NCc2ccccc2F)C[C@H]2C(=O)N(c4ccccc4)C(=O)[C@H]23)cc1	none (no result: UPR CHOP act, XBP1 UPR activ, CHOP inh)
CCCCSc1nnc(CNC(=O)C23CC4CC(CC(C4)C2)C3)n1Cc1ccccc1	CHOP inh 85
CCc1ccc(C2CC(c3ccco3)=NN2S(C)(=O)=O)cc1 (stereo not given)	CHOP inh 72.7
Nc1nc(SCc2nc3scc(-c4cccs4)c3c(=O)[nH]2)n[nH]1	CHOP inh 77.5
CN(C)c1ccc(/C=N/NC(=O)C2COc3ccccc3O2)o1 (stereo not given)	none
COc1ccc(C(=O)NNC(=O)CCc2nc3ccccc3c(=O)[nH]2)cc1	H9c2 protect 64 (no result: CHOP inh)
COc1ccc(CN2C(=O)COc3ccccc3C2c2nc3ccccc3[nH]2)cc1 (stereo not given)	none (no result: UPR CHOP act, XBP1 UPR activ, CHOP inh, H9c2 protect)
CC1CCCN(c2ncnc3c2cnn3-c2ccc(Cl)cc2)C1 (stereo not given)	CHOP inh 76.0
CCC(=O)N1CCN(c2ccccc2NC(=O)COc2cc(C)ccc2C(C)C)CC1	CHOP inh 77, H9c2 protect 55
c1ccc(CNc2ncnc3scc(-c4cccs4)c23)nc1	CHOP inh 71.8
Nc1nonc1-n1nnc(C(=O)N/N=C/c2ccc(Br)cc2)c1CSC1=NCCS1	none
C/C(Cl)=C/Cn1c(SCc2ccc(Cl)cc2)nc2c1c(=O)[nH]c(=O)n2C	none (no result: UPR CHOP act, XBP1 UPR activ)
Cc1ccc(NC(=O)COC(=O)c2ccccc2Nc2ccccc2)cc1	CHOP inh 77
COc1cccc(/C=C/c2n[nH]c(=O)c(C#N)c2C)c1	none (no result: CHOP inh)
C/C(=N\NC(=O)c1ccccc1-n1cccc1)c1ccccn1	H9c2 protect 69.2 (no result: UPR CHOP act, XBP1 UPR activ, CHOP inh)
O=C1c2ccccc2C(=O)N1OS(=O)(=O)c1ccc(F)cc1	none (no result: UPR CHOP act, XBP1 UPR activ, CHOP inh)
COC(=O)c1cc(Nc2cc(C)c3c(O)cccc3n2)cc(C(=O)OC)c1	none
O=C(CCCn1c(=O)c2ccccc2n(CC(=O)NCc2ccco2)c1=O)NCc1ccco1	CHOP inh 73
CC(C)(C)n1nnnc1C(c1ccc(C(F)(F)F)cc1)N(Cc1ccc(F)cc1)Cc1ccco1 (stereo not given)	CHOP inh 82
C[C@H](NC(=O)OC(C)(C)C)C(=O)N/N=C/C1=Cc2ccccc2OC1	none
Cc1ccc(C(c2c(C)n(C)n(-c3ccccc3)c2=O)c2c(C)n(C)n(-c3ccccc3)c2=O)s1	H9c2 protect 59.2
CCc1ccc(NS(=O)(=O)c2ccc(OC)c(C)c2)cc1	CHOP inh 85
COc1ccc(Oc2cn[nH]c2-c2ccc(OCC(=O)NN)cc2O)cc1	none (no result: CHOP inh)
COc1ccc(CCn2c(Br)nc3c2c(=O)[nH]c(=O)n3C)cc1	H9c2 protect 63.9
CCNC(=O)C1(C)CCCN1Cc1c(F)cccc1F (stereo not given)	none (no result: UPR CHOP act, XBP1 UPR activ, CHOP inh)
Clc1ccc(-n2ncc3c(NCc4ccco4)ncnc32)cc1	none
COc1ccc(NS(=O)(=O)c2c(C)cc(C)cc2C)cc1	none
CC(C)CCN(C(=O)c1ccncc1)c1c(N)n(Cc2ccccc2)c(=O)[nH]c1=O	none (no result: CHOP inh)
CC(=O)Nc1ccc(S(=O)(=O)NCc2nc(-c3ccccc3C)no2)cc1	none (no result: CHOP inh)
Cc1cccc(CN(CC(=O)N/N=C/c2cccs2)S(=O)(=O)c2ccc(Cl)cc2)c1	CHOP inh 77.5
Cc1ccc(CSCC(=O)N/N=C/c2sccc2C)cc1	CHOP inh 95
CC(OC(=O)Cc1n[nH]c(=O)c2ccccc12)C(=O)Nc1ccc(F)cc1 (stereo not given)	H9c2 protect 59.2 (no result: CHOP inh)
CC(C)(C)c1ccc(SC2=C[C@@]3(O)CC[C@@H](O)[C@@](Sc4ccc(C(C)(C)C)cc4)(C2=O)[C@H]3O)cc1	none (no result: UPR CHOP act, XBP1 UPR activ, CHOP inh, H9c2 protect)
C/C(=N\NC(=O)c1nnn(-c2nonc2N)c1CSc1ccc(Cl)cc1)c1cccnc1	none (no result: CHOP inh)
CCOc1ccc(C(C(=O)NC2CCCC2)N(C(=O)c2snc(C(N)=O)c2N)c2cccc(O)c2)cc1 (stereo not given)	H9c2 protect 81 (no result: CHOP inh)
CC(OC(=O)CCN1C(=O)c2cccc([N+](=O)[O-])c2C1=O)C(=O)Nc1cc(Cl)cc(Cl)c1 (stereo not given)	CHOP inh 82.3
C/C(=N\NC(=O)c1nnn(-c2nonc2N)c1CN1CCCCC1)c1ccccc1O	H9c2 protect 63 (no result: CHOP inh)
CCOC(=O)[C@]12CCCC=C1N(Cc1ccc3c(c1)OCO3)C(=O)[C@H](CC(=O)NCc1cccc(C(F)(F)F)c1)C2	none (no result: UPR CHOP act, XBP1 UPR activ, CHOP inh, H9c2 protect)
COc1ccc(N2CCN(C(c3cccc(OC)c3OC)c3nnnn3C3CCCC3)CC2)cc1 (stereo not given)	CHOP inh 74
CC1(C(=O)NS(=O)(=O)c2cccc(C#N)c2)CCN1C(=O)c1ccc(C2CCCCC2)cc1 (stereo not given)	none (no result: UPR CHOP act, XBP1 UPR activ, CHOP inh)
O=C(CSc1nnnn1-c1ccccc1)Nc1nc(-c2ccccc2)ns1	CHOP inh 86
CC(C)C[C@@H](CN)NC(=O)c1nc[nH]c1C(=O)N[C@@H](C)C(=O)CNC[C@H](C)NC(=O)c1nc[nH]c1C(=O)N[C@@H](CC(C)C)C(=O)O	none (no result: UPR CHOP act, XBP1 UPR activ, CHOP inh)
CNC(=O)/C(C#N)=C/c1c(N(Cc2ccccc2)Cc2ccccc2)nc2c(C)cccn2c1=O	none (no result: UPR CHOP act, XBP1 UPR activ)
CC(Sc1ccc(S(=O)(=O)N2CCCCCC2)cn1)C(N)=O (stereo not given)	none (no result: CHOP inh)
CCOc1cc(S(=O)(=O)Nc2ccc(Cl)cn2)ccc1Cl	none
CCCCN(C(=O)CCCc1nc2ccccc2c(=O)[nH]1)c1c(N)n(CC(C)C)c(=O)[nH]c1=O	none (no result: CHOP inh)
CCN(CC)CCNC(=O)CCc1nn(C)c(=O)c2ccccc12	none
COc1ccccc1CNC(=O)c1csc(Cc2ccc(Cl)cc2)n1	CHOP inh 80
CCOC(=O)c1sc2nc(NC(=O)C(C)(C)C)sc2c1C	CHOP inh 76.8
O=C(Nc1ccc(Cl)cc1)Nc1ccc(Cl)c(Cl)c1	none (no result: hiPSC survival, CHOP inh, H9c2 protect)
CCc1ccc(S(=O)(=O)NCc2cn3c(C)csc3n2)s1	CHOP inh 90.2
O=C(Nc1cccc(-c2nc3cccnc3s2)c1)c1ccco1	H9c2 protect 70
CCOC1(OCC)C(c2ccc(Cl)cc2)C(C#N)(C#N)C1(OCC)OCC (stereo not given)	none
CCCCCc1ccc(S(=O)(=O)NCCc2ccncc2)cc1	CHOP inh 72.3
